assay: Antiinflammatory activity in rat Polymorphonuclear leukocyte assessed as inhibition of LPS-induced nitric oxide production at 5 uM; assay type: functional
Summary of the method: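 Rat polymorphonuclear leukocytes stimulated with LPS; compounds tested at 5 μM, with dexamethasone at the same concentration as positive control. NO in culture supernatant was read by Griess reaction: equal volume of reagent (0.1% naphthylethylenediamine, 1% sulfanilamide in 5% phosphoric acid), 20 min at room temperature, A540, against sodium nitrite standards. Percent inhibition, n = 3.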

| Compound | inhibition at 5 µM [%] |
| --- | --- |
| C[C@@H]1O[C@@H](O[C@H]2[C@H](O[C@@H]3[C@@H](O)[C@H](O[C@H]4CC[C@]5(C)[C@H]6CC=C7[C@@H]8CC(C)(C)CC[C@]8(C(=O)O[C@@H]8O[C@H](CO)[C@@H](O)[C@H](O)[C@H]8O)[C@H](O)C[C@@]7(C)[C@]6(C)CC[C@H]5C4(C)C)O[C@H](C(=O)O)[C@H]3O)OC[C@H](O)[C@@H]2O)[C@H](O)[C@H](O)[C@H]1O [GORDONOSIDE M] | 2.9 |
| COc1cc(C(=O)OC[C@H]2O[C@@H](Oc3cc(O)c(OC)c(OC)c3)[C@H](O)[C@@H](O)[C@@H]2O)cc(OC)c1O | 4.7 |
| CC1(C)CC[C@]2(C(=O)O[C@@H]3O[C@H](CO)[C@@H](O)[C@H](O)[C@H]3O)[C@H](O)C[C@]3(C)C(=CC[C@@H]4[C@@]5(C)CC[C@H](O[C@@H]6O[C@H](C(=O)O)[C@@H](O)[C@H](O[C@@H]7OC[C@H](O)[C@H](O)[C@H]7O[C@@H]7OC[C@H](O)[C@H](O)[C@H]7O)[C@H]6O)C(C)(C)[C@@H]5CC[C@]43C)[C@@H]2C1 [GORDONOSIDE L] | 14 |
| C/C=C(/C)C(=O)O[C@H]1CC(C)(C)C[C@H]2C3=CC[C@@H]4[C@@]5(C)CC[C@H](O[C@@H]6O[C@H](C(=O)O)[C@@H](O)[C@H](O[C@@H]7OC[C@H](O)[C@H](O)[C@H]7O[C@@H]7OC[C@@H](O)[C@H](O)[C@H]7O)[C@H]6O[C@@H]6O[C@H](CO)[C@H](O)[C@H](O)[C@H]6O)C(C)(C)[C@@H]5CC[C@@]4(C)[C@]3(C)[C@@H](O)[C@@H](O)[C@@]12CO [GORDONOSIDE J] | 9.1 |
| C/C=C(/C)C(=O)O[C@H]1CC(C)(C)C[C@H]2C3=CC[C@@H]4[C@@]5(C)CC[C@H](O[C@@H]6O[C@H](C(=O)O)[C@@H](O)[C@H](O[C@@H]7OC[C@H](O)[C@H](O)[C@H]7O[C@@H]7OC[C@@H](O)[C@H](O)[C@H]7O)[C@H]6O[C@@H]6O[C@H](CO)[C@H](O)[C@H](O)[C@H]6O)C(C)(C)[C@@H]5CC[C@@]4(C)[C@]3(C)C[C@@H](O)[C@@]12CO [GORDONOSIDE I] | 96.6 |
| CC1(C)CC[C@]2(C(=O)O[C@@H]3O[C@H](CO)[C@@H](O)[C@H](O)[C@H]3O)[C@H](O)C[C@]3(C)C(=CC[C@@H]4[C@@]5(C)CC[C@H](O[C@@H]6O[C@H](C(=O)O)[C@@H](O)[C@H](O[C@@H]7OC[C@H](O)[C@H](O)[C@H]7O[C@@H]7OC[C@@H](O)[C@H](O)[C@H]7O)[C@H]6O[C@@H]6O[C@H](CO)[C@@H](O)[C@H](O)[C@H]6O)C(C)(C)[C@@H]5CC[C@]43C)[C@@H]2C1 [GORDONOSIDE N] | 8.9 |
| C[C@@H]1O[C@@H](O[C@@H]2[C@@H](O)[C@H](O[C@H]3[C@H](O[C@H]4CC[C@]5(C)[C@H]6CC=C7[C@@H]8CC(C)(C)CC[C@]8(C(=O)O[C@@H]8O[C@H](CO)[C@@H](O)[C@H](O)[C@H]8O)[C@H](O)C[C@@]7(C)[C@]6(C)CC[C@H]5C4(C)C)O[C@H](C(=O)O)[C@@H](O)[C@@H]3O[C@@H]3OC[C@@H](O)[C@H](O)[C@H]3O)O[C@H](CO)[C@H]2O)[C@H](O)[C@H](O)[C@H]1O [GORDONOSIDE P] | 5.9 |
| C[C@@H]1C[C@H]2[C@@H]3CCC4=CC(=O)C=C[C@]4(C)[C@@]3(F)[C@@H](O)C[C@]2(C)[C@@]1(O)C(=O)CO [DEXAMETHASONE] | 74.7 |
| CC1(C)CC[C@]2(C(=O)O[C@@H]3O[C@H](CO)[C@@H](O)[C@H](O)[C@H]3O)[C@H](O)C[C@]3(C)C(=CC[C@@H]4[C@@]5(C)CC[C@H](O[C@@H]6O[C@H](C(=O)O)[C@@H](O)[C@H](O[C@@H]7OC[C@H](O)[C@H](O)[C@H]7O)[C@H]6O)C(C)(C)[C@@H]5CC[C@]43C)[C@@H]2C1 [GORDONOSIDE K] | 6.4 |
| COc1cc(C(=O)OC[C@H]2O[C@@H](Oc3cc(O)c(OC)c(OC)c3)[C@H](O)[C@@H](O)[C@@H]2O)ccc1O | 6.5 |
| CC1(C)CC[C@]2(C(=O)O[C@@H]3O[C@H](CO)[C@@H](O)[C@H](O)[C@H]3O)[C@H](O)C[C@]3(C)C(=CC[C@@H]4[C@@]5(C)CC[C@H](O[C@@H]6O[C@H](C(=O)O)[C@@H](O)[C@H](O[C@@H]7OC[C@H](O)[C@H](O)[C@H]7O[C@@H]7OC[C@@H](O)[C@H](O)[C@H]7O)[C@H]6O[C@@H]6O[C@H](CO)[C@H](O)[C@H](O)[C@H]6O)C(C)(C)[C@@H]5CC[C@]43C)[C@@H]2C1 [GORDONOSIDE O] | 12.6 |

assay: Antiinflammatory activity in Macrophage assessed as LPS-induced nitric oxide production by Griess assay; assay type: functional, cell-based
Summary of the method: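 LPS-activated macrophages. Nitrite in culture supernatant was measured by the Griess reaction: supernatant mixed with an equal volume of Griess reagent (0.1% w/v N-(1-naphthyl)ethylenediamine dihydrochloride plus 1% w/v sulfanilamide in 5% v/v phosphoric acid, combined within 1 h of use), 20 min at room temperature, then A540. Sodium nitrite standards were used. Result reported as IC50.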

| IC50 [nM] | Compound |
| --- | --- |
| 140 | C/C=C(/C)C(=O)O[C@H]1CC(C)(C)C[C@H]2C3=CC[C@@H]4[C@@]5(C)CC[C@H](O[C@@H]6O[C@H](C(=O)O)[C@@H](O)[C@H](O[C@@H]7OC[C@H](O)[C@H](O)[C@H]7O[C@@H]7OC[C@@H](O)[C@H](O)[C@H]7O)[C@H]6O[C@@H]6O[C@H](CO)[C@H](O)[C@H](O)[C@H]6O)C(C)(C)[C@@H]5CC[C@@]4(C)[C@]3(C)C[C@@H](O)[C@@]12CO [GORDONOSIDE I] |

Source: ChEMBL document CHEMBL1781996, “Potential anti-inflammatory constituents of the stems of Gordonia chrysandra” (J Nat Prod, 2011)
